According to ChEMBL document CHEMBL1629488, “Synthesis and biological evaluation of 2-(3',4',5'-trimethoxybenzoyl)-3-aryl/arylaminobenzo[b]thiophene derivatives as a novel class of antiproliferative agents” (Eur J Med Chem, 2010):

What was measured:
HeLa = assay: Antiproliferative activity against human HeLa cells assessed as cell viability after 72 hrs by MTT assay; type: functional, cell-based
Outline: (§1)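 A549 and HeLa cells grown in DMEM with 10% FBS and penicillin/streptomycin. Plated at 8 × 10^3 cells/well and held 18 h at 37 °C in 5% CO2. Medium replaced with compound in complete medium at varied concentrations for 72 h at 37 °C, then MTT read.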

A549 = assay: Antiproliferative activity against human A549 cells after 72 hrs by MTT assay; type: functional, cell-based; settings: A549, 72 h; outline: as §1
HL-60 = assay: Antiproliferative activity against human HL60 cells after 72 hrs by MTT assay; type: functional, cell-based; settings: HL-60, 72 h
Jurkat = assay: Antiproliferative activity against human Jurkat cells after 72 hrs by MTT assay; type: functional, cell-based
K562 = assay: Antiproliferative activity against human K562 cells after 72 hrs by MTT assay; type: functional, cell-based; settings: K562, 72 h
[1] = Inhibition of tubulin polymerization after 20 mins by turbidimetry
Outline: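 Tubulin (10 µM) in glutamate buffer was preincubated with varied compound concentrations at 30 °C, then cooled to 0 °C. GTP was added and the mixture warmed to 30 °C in cuvettes while turbidity was recorded.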

[2] = Inhibition of tubulin polymerization after 20 mins by turbidimetry

| Compound | IC50 (HeLa) [µM] | IC50 (A549) [µM] | IC50 (HL-60) [µM] | IC50 (Jurkat) [nM] | IC50 (K562) [nM] | inhibition [1] [%] | IC50 [2] [µM] |
| --- | --- | --- | --- | --- | --- | --- | --- |
| COc1ccccc1-c1c(C(=O)c2cc(OC)c(OC)c(OC)c2)sc2ccccc12 | 5 | > 10 | 2.9 | 2900 | 3400 |  |  |
| COc1ccc(-c2c(C(=O)c3cc(OC)c(OC)c(OC)c3)sc3ccccc23)cc1 | 4.2 | 4.4 | 1.6 | 1600 | 1700 |  |  |
| COc1cc(C(=O)c2sc3ccccc3c2-c2ccc(SC)cc2)cc(OC)c1OC | 3.5 | 5.4 | 1.3 | 1900 | 1800 |  |  |
| COc1cc(C(=O)c2sc3ccccc3c2Nc2ccccc2)cc(OC)c1OC | 2.7 | 3 | 5.2 | 1600 | 2300 |  |  |
| COc1ccc(-c2c(C(=O)c3cc(OC)c(OC)c(OC)c3)sc3ccccc23)cc1C | > 10 | > 10 | > 10 | > 10000 | > 10000 |  |  |
| CCOc1ccc(-c2c(C(=O)c3cc(OC)c(OC)c(OC)c3)sc3ccccc23)cc1 | 3 | 3.1 | 3.5 | 4100 | 3100 |  |  |
| CCOc1ccc(Nc2c(C(=O)c3cc(OC)c(OC)c(OC)c3)sc3cc(C)ccc23)cc1 | 4.3 | 5.8 | 4 | 5000 | 4300 | 50 |  |
| COc1cc(C(=O)c2sc3ccccc3c2-c2ccc(F)cc2)cc(OC)c1OC | 3 | 3.2 | 3.2 | 2300 | 2100 |  |  |
| COc1cc(C(=O)c2sc3ccccc3c2-c2ccccc2)cc(OC)c1OC | 1.9 | 5 | 1.7 | 1500 | 2100 |  |  |
| COc1ccc(-c2c(C(=O)c3cc(OC)c(OC)c(OC)c3)sc3ccccc23)c(OC)c1 | 3.9 | 5.8 | 4.6 | 4000 | 4100 |  |  |
| COc1cc(C(=O)c2sc3cc(C)ccc3c2Nc2ccc(C)cc2)cc(OC)c1OC | 0.98 | 1.9 | 1.9 | 2500 | 1400 |  | 15 |
| COc1cc(C(=O)c2sc3ccccc3c2-c2ccc(Cl)cc2)cc(OC)c1OC | 5.2 | 7.5 | 3.3 | 3700 | 4200 |  |  |
| COc1ccc(Nc2c(C(=O)c3cc(OC)c(OC)c(OC)c3)sc3ccccc23)cc1 | 7.7 | 9.3 | 3.7 | 3500 | 2900 |  |  |
| COc1cc(C(=O)c2sc3ccccc3c2Nc2ccc(Cl)cc2)cc(OC)c1OC | 3.7 | 3.1 | 5.4 | 1900 | 1100 |  |  |
| COc1cc(C(=O)c2sc3ccccc3c2-c2ccc(C)cc2)cc(OC)c1OC | 3.7 | 7.8 | 1.4 | 3300 | 3500 |  |  |
| COc1ccc(OC)c(-c2c(C(=O)c3cc(OC)c(OC)c(OC)c3)sc3ccccc23)c1 |  | > 10 | > 10 | > 10000 | > 10000 |  |  |
| COc1cc(C(=O)c2sc3ccccc3c2Nc2ccc(C)cc2)cc(OC)c1OC | 3.5 | 2.6 | 4.6 | 1700 | 1600 |  |  |
